Experimental data collected from several papers.
Observed: cell growth or viability

SMILES	cell line	method	concentration	time	endpoint	result
COc1cccc(CNC[C@@](C)(O)[C@@H]2CC[C@@H](C)C[C@H]2OCc2ccccc2)c1	MDA-MB-231	MTT	30 µM	72 h	inhibition	95.3%
CC(=NNC(=O)COc1ccc2c(C)c(Cc3ccccc3)c(=O)oc2c1C)c1ccc(Br)cc1	MDA-MB-231	MTT	1000 µg/mL		viability	15.1%
CCC[C@H]1NC(=O)[C@H](Cc2cc(Cl)ccc2-c2cnn(C)c2)N(C)C(=O)[C@H](CC(C)C)NC(=O)[C@@H](N(C)C(=O)[C@H](CCCCN2CCOCC2)NC(=O)[C@@H](c2cccnc2)C2CCCCC2)CCCCNC1=O	NCI-H526	MTT		5 days	GI50	3400 nM
COc1ccc(CNC[C@](O)(COCc2ccc(OC)cc2)[C@@H]2CC[C@@H](C)C[C@H]2OCc2ccc(OC)cc2)cc1	MDA-MB-231	MTT	10 µM	72 h	inhibition	96.8%
C=CC(=O)NC1CCN(c2ncc3ncnc(Nc4ccc(Oc5ccc6c(c5)ncn6C)c(C)c4)c3n2)CC1	LCLC-103H				EC50	2.82 nM
CCc1c(C)c2ccc(OCc3nnc(S)n3N)c(C)c2oc1=O	MDA-MB-231	MTT	1000 µg/mL		viability	5.38%
C[C@H](NC(=O)[C@H](CC(=O)NCC(C)(C)C)NC(=O)C(=O)c1c[nH]c2ccccc12)C(=O)NCc1ccc(F)cc1F	A-375	resazurin		48 h	IC50	8870 nM
CCNC(=S)NNC(=O)COc1ccc2c(C)c(CC)c(=O)oc2c1C	MDA-MB-231	MTT	125 µg/mL		viability	45%
O=C(C=Cc1ccccc1)Nc1cc(-c2ccnc(N3CCC(O)CC3)c2)ccn1	MDA-MB-231	MTT		72 h	IC50	3 nM
Cc1c(C(=O)O)ccc2c3n(nc12)[C@@H]1[C@H](C3)N(CC2CC2)[C@@]2(C(=O)Nc3cc(Cl)ccc32)[C@H]1c1cccc(Cl)c1F	hTERT-RPE1				IC50	16 nM
C[C@@H]1CC[C@@H]([C@](C)(O)CNCc2ccccc2)[C@H](OCc2ccccc2)C1	MDA-MB-231	MTT	10 µM	72 h	inhibition	76.8%
CCc1c(C)c2ccc(OCC=Cc3ccccc3)c(C)c2oc1=O	MDA-MB-231	MTT	1000 µg/mL		viability	2.75%
Cc1cccc(/C=C/C(=O)Nc2cc(-c3ccnc(N4CCC(O)CC4)c3)ccn2)c1	MDA-MB-231	MTT	5 µM		inhibition	75.6%
C=CCNC(=S)NNC(=O)COc1ccc2c(C)c(CC)c(=O)oc2c1C	MDA-MB-231	MTT	250 µg/mL		viability	5.87%
C[C@@H]1CC[C@@H]([C@@](O)(CNCc2ccccc2)COCc2ccc(F)cc2)[C@H](OCc2ccc(F)cc2)C1	MDA-MB-231	MTT	30 µM	72 h	inhibition	98.8%
